The source made the active and inactive calls. The rule behind the calls is not given here.
Assays:
[1] = organism: Rattus norvegicus; assay: Selectivity ratio of Ki for rat dopamine D2L receptor to Ki for rat dopamine D3 receptor
Procedure, shortened: (§1)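 Inhibition of [3H]spiroperidol (16.2 Ci/mmol) binding to rat D2 or D3 receptors expressed in HEK-293 cells. Buffer contains 0.9% NaCl; "high [radioligand]" protocol. IC50 converted to Ki by Cheng–Prusoff. Means ± SEM of 3–6 experiments, each in triplicate.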

[2] = target: D(3) dopamine receptor (Rattus norvegicus, UniProt P19020); assay: Displacement of [3H]spiroperidol from rat dopamine D3 receptor expressed in HEK293 cells; format: cell-based; procedure, shortened: as §1
Chain of D(3) dopamine receptor (Rattus norvegicus, UniProt P19020) (P19020 whole entry): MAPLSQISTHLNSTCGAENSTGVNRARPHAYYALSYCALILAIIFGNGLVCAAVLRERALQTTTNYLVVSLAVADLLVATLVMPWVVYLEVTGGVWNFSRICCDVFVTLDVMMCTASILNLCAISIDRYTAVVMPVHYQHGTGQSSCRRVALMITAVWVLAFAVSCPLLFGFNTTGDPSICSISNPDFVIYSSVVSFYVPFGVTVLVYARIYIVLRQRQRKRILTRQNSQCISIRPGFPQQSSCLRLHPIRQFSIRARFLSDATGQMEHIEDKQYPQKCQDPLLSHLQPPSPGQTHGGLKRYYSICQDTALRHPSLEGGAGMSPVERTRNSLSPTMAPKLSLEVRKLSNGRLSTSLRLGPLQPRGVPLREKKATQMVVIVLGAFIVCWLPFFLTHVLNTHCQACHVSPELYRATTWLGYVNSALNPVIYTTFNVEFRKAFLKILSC

[3] = target: D(2) dopamine receptor (Rattus norvegicus, UniProt P61169); assay: Displacement of [3H]spiroperidol from rat dopamine D2L receptor expressed in HEK293 cells; format: cell-based; procedure, shortened: as §1
Chain of D(2) dopamine receptor (Rattus norvegicus, UniProt P61169) (P61169 whole entry): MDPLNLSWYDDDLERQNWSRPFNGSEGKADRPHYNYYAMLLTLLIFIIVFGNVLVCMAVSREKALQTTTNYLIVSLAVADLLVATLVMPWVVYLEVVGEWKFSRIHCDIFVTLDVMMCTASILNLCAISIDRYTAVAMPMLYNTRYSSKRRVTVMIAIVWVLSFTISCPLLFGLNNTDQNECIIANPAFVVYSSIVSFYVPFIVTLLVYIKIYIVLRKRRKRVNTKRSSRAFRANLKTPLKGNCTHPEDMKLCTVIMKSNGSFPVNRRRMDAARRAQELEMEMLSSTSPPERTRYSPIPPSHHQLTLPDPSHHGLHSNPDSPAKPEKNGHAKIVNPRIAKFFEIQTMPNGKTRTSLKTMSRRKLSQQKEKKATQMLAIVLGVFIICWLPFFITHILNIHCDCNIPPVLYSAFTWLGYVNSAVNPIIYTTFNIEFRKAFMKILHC

[4] = test system: Rattus norvegicus; assay: Antiparkinsonian activity in Sprague-Dawley rat assessed as reversal of reserpine-induced akinesia at 5 umol/kg, ip administered in 10% beta-hydroxy cyclodextrin solution measured up to 400 mins; format: functional, organism-based
Procedure, shortened: (§2)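 Male Sprague–Dawley rats (220–225 g) given reserpine 5 mg/kg s.c. 18 h before test drug. After 1 h acclimatization, drug given at 5 μmol/kg (i.p., or s.c. for ropinirole). Horizontal activity counted by infrared beam breaks for 6 h in 30-min intervals, compared with reserpine controls. n = 4; ANOVA with Dunnett's test.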

[5] = test system: MN9D; assay: Neuroprotective activity in mouse MN9D cells assessed as protection against MPP+-induced toxicity pretreated for 1 hr followed by MPP+-challenge measured after 24 hrs by MTT assay; format: functional, cell-based
Procedure, shortened: (§3)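 MN9D mouse dopaminergic hybridoma cells seeded at 1 × 10^4 per well on poly-L-lysine and equilibrated 40 h. Pretreated 1 h with compound (0.001–20 μM), then cotreated with 100 μM MPP+ for 24 h at 37 °C. Viability by MTT (0.5 mg/mL final, 3 h), formazan in DMSO/methanol, A570–A690. Means ± SD of three experiments in 4–6 replicates; ANOVA with Tukey's test.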

[6] = test system: Rattus norvegicus; assay: Antiparkinsonian activity in Sprague-Dawley rat assessed as reversal of reserpine-induced akinesia at 5 umol/kg, ip administered in deionized water measured up to 400 mins; format: functional, organism-based; procedure, shortened: as §2
[7] = test system: Rattus norvegicus; assay: Antiparkinsonian activity in 6-OHDA-lesioned Sprague-Dawley rat assessed as stimulation of rotational activity at 2.5 umol/kg measured for 5 hrs in presence of haloperidol; format: functional, organism-based
[8] = test system: Radical scavenging activity; assay: Antioxidant activity assessed as inhibition of DPPH free radical scavenging activity; format: functional
Procedure, shortened: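 Compounds in methanol (20–250 μM solutions) mixed 1:1 with 200 μM methanolic DPPH. Shaken 25 min at 30 °C, absorbance read at 517 nm. Methanol-only wells used for background; ascorbic acid as standard. % scavenging = (control A − sample A)/control A × 100.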

[9] = test system: Rattus norvegicus; assay: Antiparkinsonian activity in 6-OHDA-lesioned Sprague-Dawley rat assessed as stimulation of rotational activity at 9.28 mg/kg, ip measured for 10 hrs; format: functional, organism-based; parameters: dose 9.28 mg/kg
Procedure, shortened: (§4)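 Male Sprague–Dawley rats (290–320 g) with a left medial forebrain bundle 6-OHDA lesion, confirmed by apomorphine challenge. Drug given i.p. in water/saline; vehicle controls. Contralateral (clockwise) rotations counted in a rotometry harness chamber in 30-min bins over up to 12 h. Doses 5 or 10 μmol/kg. Mean ± SEM of 3–4 rats; ANOVA with Dunnett's test.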

[10] = organism: Homo sapiens; assay: Selectivity ratio of EC50 for human dopamine D2 receptor to EC50 for human dopamine D3 receptor
[11] = test system: Rattus norvegicus; assay: Antiparkinsonian activity in 6-OHDA-lesioned ip dosed Sprague-Dawley rat assessed as stimulation of rotational activity measured up to 12 hrs; format: functional, organism-based; procedure, shortened: as §4
[12] = test system: Rattus norvegicus; assay: Antiparkinsonian activity in 6-OHDA-lesioned Sprague-Dawley rat assessed as stimulation of rotational activity measured as time required to reach peak effect at 9.28 mg/kg, ip; format: functional; conditions: route intraperitoneal; procedure, shortened: as §4
[13] = test system: Rattus norvegicus; assay: Antiparkinsonian activity in 6-OHDA-lesioned Sprague-Dawley rat assessed as stimulation of rotational activity at 4.64 mg/kg, ip measured for 7 hrs; format: functional, organism-based; parameters: dose 4.64 mg/kg; procedure, shortened: as §4
[14] = target: T1, D(2) dopamine receptor (Homo sapiens, UniProt P14416); assay: Agonist activity at human dopamine D2 receptor expressed in CHO cells assessed as stimulation of [35S]GTPgammaS binding; format: functional, cell-based
T1 sequence (P14416 whole entry): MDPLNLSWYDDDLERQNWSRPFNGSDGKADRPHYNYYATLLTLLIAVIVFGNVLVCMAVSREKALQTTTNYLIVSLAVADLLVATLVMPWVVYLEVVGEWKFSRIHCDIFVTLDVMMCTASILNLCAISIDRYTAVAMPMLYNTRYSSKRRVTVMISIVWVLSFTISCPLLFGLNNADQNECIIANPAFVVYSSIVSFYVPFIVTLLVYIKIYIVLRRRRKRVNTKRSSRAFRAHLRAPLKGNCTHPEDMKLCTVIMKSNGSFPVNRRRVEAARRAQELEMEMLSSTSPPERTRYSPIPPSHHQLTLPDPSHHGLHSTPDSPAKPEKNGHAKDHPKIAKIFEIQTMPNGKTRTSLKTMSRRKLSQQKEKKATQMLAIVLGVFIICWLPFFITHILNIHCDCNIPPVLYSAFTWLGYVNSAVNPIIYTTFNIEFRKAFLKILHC
Procedure, shortened: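 [35S]GTPγS (1250 Ci/mmol) binding stimulated in CHO cells expressing human D2. EC50 is the concentration giving half-maximal stimulation. Means ± SEM of 3–6 experiments, each in triplicate.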

[15] = target: D(3) dopamine receptor (Homo sapiens, UniProt P35462); assay: Agonist activity at human dopamine D3 receptor expressed in CHO cells assessed as stimulation of [35S]GTPgammaS binding; format: functional, cell-based
Chain of D(3) dopamine receptor (Homo sapiens, UniProt P35462) (P35462 whole entry): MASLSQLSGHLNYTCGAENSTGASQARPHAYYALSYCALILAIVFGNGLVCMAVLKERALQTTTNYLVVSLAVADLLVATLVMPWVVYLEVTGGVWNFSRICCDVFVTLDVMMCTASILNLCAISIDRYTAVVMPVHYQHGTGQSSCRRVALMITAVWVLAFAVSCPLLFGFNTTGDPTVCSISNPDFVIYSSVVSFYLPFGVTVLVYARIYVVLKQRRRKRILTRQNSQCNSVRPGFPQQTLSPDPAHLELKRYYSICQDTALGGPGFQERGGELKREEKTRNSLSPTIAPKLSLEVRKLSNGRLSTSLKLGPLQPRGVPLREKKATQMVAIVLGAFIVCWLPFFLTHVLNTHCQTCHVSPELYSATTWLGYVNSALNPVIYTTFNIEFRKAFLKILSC

[16] = target: T1, D(2) dopamine receptor; assay: Agonist activity at human dopamine D2 receptor expressed in CHO cells assessed as stimulation of [35S]GTPgammaS binding relative to dopamine; format: functional, cell-based
Procedure, shortened: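 [35S]GTPγS (1250 Ci/mmol) binding stimulated in CHO cells expressing human D2. EC50 is the concentration giving half-maximal stimulation. […] Means ± SEM of 3–6 experiments, each in triplicate.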

[17] = test system: Rattus norvegicus; assay: Antiparkinsonian activity in 6-OHDA-lesioned Sprague-Dawley rat assessed as stimulation of rotational activity at 6.56 mg/kg, ip measured for 10 hrs; format: functional, organism-based; parameters: dose 6.56 mg/kg; procedure, shortened: as §4
[18] = test system: Rattus norvegicus; assay: Antiparkinsonian activity in 6-OHDA-lesioned Sprague-Dawley rat assessed as stimulation of rotational activity measured as time required to reach peak effect at 6.56 mg/kg, ip; format: functional; conditions: route intraperitoneal; procedure, shortened: as §4
[19] = target: T1, D(2) dopamine receptor; assay: Agonist activity at human dopamine D2 receptor expressed in CHO cells assessed as stimulation of [35S]GTPgammaS binding
[20] = test system: Rattus norvegicus; assay: Antiparkinsonian activity in 6-OHDA-lesioned Sprague-Dawley rat assessed as stimulation of rotational activity at 3.28 mg/kg, ip measured for 7 hrs; format: functional, organism-based; parameters: dose 3.28 mg/kg; procedure, shortened: as §4
[21] = target: T1, D(2) dopamine receptor; assay: Agonist activity at human dopamine D2 receptor expressed in CHO cells assessed as stimulation of [35S]GTPgammaS binding relative to dopamine
[22] = test system: MN9D; assay: Neuroprotective activity in mouse MN9D cells assessed as protection against MPP+-induced toxicity at 0.001 to 20 uM pretreated for 1 hr followed by MPP+-challenge measured after 24 hrs by MTT assay; format: functional, cell-based; procedure, shortened: as §3
[23] = test system: Rattus norvegicus; assay: Antiparkinsonian activity in 6-OHDA-lesioned Sprague-Dawley rat assessed as stimulation of rotational activity at 10 umol/kg measured up to 12 hrs; format: functional, organism-based; procedure, shortened: as §4
[24] = test system: Rattus norvegicus; assay: Antiparkinsonian activity in Sprague-Dawley rat assessed as reversal of reserpine-induced akinesia at 5 umol/kg, sc administered in deionized water measured up to 400 mins; format: functional, organism-based; procedure, shortened: as §2

SMILES	Ratio Ki [1]	Ki [2] [µM]	Ki [3] [µM]	inhibition [8]	further results
CCCN(CCCCN1CCN(c2ccc(-c3cccc(O)c3)cc2)CC1)C1CCc2nc(N)sc2C1 (racemic)	60	0.00943	0.567	–	–
CCCN(CCN1CCN(c2ccc(-c3ccccc3)cc2)CC1)C1CCc2nc(N)ncc2C1 (racemic)	201	0.00365	0.735	–	–
CCCN(CCN1CCN(c2ccc(-c3cccc(OC)c3)cc2)CC1)C1CCc2nc(N)sc2C1 (racemic)	220	0.00211	0.464	–	–
CCCN(CCN1CCN(c2ccc(-c3ccccc3)cc2)CC1)[C@H]1CCc2nc(N)sc2C1	–	–	–	Dose-dependent effect	Activity [4]: Active; Activity [5]: Dose-dependent effect; Activity [6]: inactive; Activity [7]: inactive
CCCN(CCN1CCN(c2ccc(-c3cccc(O)c3)cc2)CC1)[C@H]1CCc2c(O)cccc2C1	36	0.00077	0.0278	Dose-dependent effect	–
CCCN(CCN1CCN(c2ccc(-c3cccc(O)c3)cc2)CC1)[C@H]1CCc2nc(N)sc2C1	213	0.00173	0.369	Dose-dependent effect	Activity [9]: Active; Activity [5]: Dose-dependent effect; Ratio EC50 [10]: 159; Activity [11]: Dose-dependent effect; Time [12]: 7.5 h; Activity [13]: Active; Activity [6]: Active; EC50 [14]: 0.0159 µM; EC50 [15]: 0.0001 µM; Emax [16]: 116%
CCCN(CCN1CCN(c2ccc(-c3ccccc3O)cc2)CC1)C1CCc2nc(N)sc2C1 (racemic)	115	0.0018	0.208	–	–
O=C1O[C@H]([C@@H](O)CO)C(O)=C1O	–	–	–	Dose-dependent effect	–
CCCN(CCN1CCN(c2ccc(-c3ccccc3OC)cc2)CC1)C1CCc2nc(N)sc2C1 (racemic)	78	0.00357	0.274	–	–
CCCN(CCN1CCN(c2ccc(-c3cccc(O)c3)cc2)CC1)C1CCc2nc(N)sc2C1 (racemic)	289	0.0012	0.347	–	–
CCCN(CCN1CCN(c2ccc(-c3cccc(O)c3)cc2)CC1)[C@@H]1CCc2nc(N)sc2C1	76	0.0197	1.51	–	–
CCCN(CCN1CCN(c2ccc(-c3ccc(O)cc3)cc2)CC1)C1CCc2nc(N)sc2C1 (racemic)	196	0.00117	0.23	–	–
CCCN(CCN1CCN(c2ccc(-c3cccc(O)c3)cc2)CC1)C1CCc2nc(N)ncc2C1 (racemic)	196	0.067	13.1	–	–
CCCN(CCN1CCN(c2ccc(-c3cccc(OC)c3)cc2)CC1)[C@H]1CCc2nc(N)sc2C1	147	0.00233	0.343	Dose-dependent effect	Ratio EC50 [10]: 10.8; Activity [11]: Dose-dependent effect; Activity [17]: Active; Time [18]: 7.5 h; Activity [6]: Active; EC50 [19]: 0.0368 µM; EC50 [15]: 0.00342 µM; Activity [20]: Active; Emax [21]: 105%; Activity [22]: inactive
CCCN(CCN1CCN(C(=O)c2ccc(-c3ccccc3)cc2)CC1)C1CCc2nc(N)sc2C1 (racemic)	174	0.00958	1.67	–	–
CCCN(CCN1CCN(c2ccc(-c3ccc(OC)cc3)cc2)CC1)C1CCc2nc(N)sc2C1 (racemic)	151	0.00141	0.213	–	–
CCCN(CCN1CCN(c2ccc(-c3ccccc3)cc2O)CC1)C1CCc2nc(N)sc2C1 (racemic)	30	0.00235	0.0706	–	–
CCCN(CCC)CCc1cccc2c1CC(=O)N2	–	–	–	Dose-dependent effect	Activity [23]: Active; Activity [24]: Active

Source: ChEMBL document CHEMBL3124863, “Structural modifications of neuroprotective anti-Parkinsonian (-)-N6-(2-(4-(biphenyl-4-yl)piperazin-1-yl)-ethyl)-N6-propyl-4,5,6,7-tetrahydrobenzo[d]thiazole-2,6-diamine (D-264): an effort toward the improvement of in vivo efficacy of the parent molecule” (J Med Chem, 2014)
